Screens as filed in PubChem.
Rows were chosen to be rich in hits. Some 1.7% of all compounds tested hit in one or more screens of this group.
PABP1 MLLE inh: blocks PAM2 peptide binding to the PABP1 MLLE domain; GST-MLLE / FITC-PAM2 fluorescence polarization; P11940; inhibition, % at 20 µM; AID 588489; hit rate 0.36% among 360,000; in the data active = inhibition above about 35%, passing the limit was not always enough
Target sequence (P11940 whole entry, looked up, the tested form may be a part): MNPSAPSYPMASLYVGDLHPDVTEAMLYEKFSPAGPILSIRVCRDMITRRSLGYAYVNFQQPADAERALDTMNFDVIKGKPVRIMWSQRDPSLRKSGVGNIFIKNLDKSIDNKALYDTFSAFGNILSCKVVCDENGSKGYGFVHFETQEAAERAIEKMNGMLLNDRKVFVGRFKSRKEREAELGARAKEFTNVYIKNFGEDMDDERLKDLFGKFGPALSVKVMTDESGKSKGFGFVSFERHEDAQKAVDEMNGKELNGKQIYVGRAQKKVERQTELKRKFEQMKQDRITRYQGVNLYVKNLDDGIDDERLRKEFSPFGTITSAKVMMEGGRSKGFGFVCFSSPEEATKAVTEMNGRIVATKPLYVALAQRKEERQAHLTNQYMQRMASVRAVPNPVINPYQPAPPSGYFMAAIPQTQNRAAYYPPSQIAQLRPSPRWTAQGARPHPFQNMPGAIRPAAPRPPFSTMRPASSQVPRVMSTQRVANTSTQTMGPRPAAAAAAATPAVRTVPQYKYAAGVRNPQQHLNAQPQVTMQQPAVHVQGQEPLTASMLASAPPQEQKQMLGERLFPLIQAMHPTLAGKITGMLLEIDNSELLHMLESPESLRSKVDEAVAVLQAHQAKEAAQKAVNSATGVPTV
PABP FP inh: blocks human PABP binding to poly(A) RNA; fluorescence polarization; hit rate 1% among 290,000; inhibition, % at 35 µM; AID 2014; P11940;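 also: calls also rest on retests at 20 µM and on dose response follow-up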
SKN-1 inh: inhibitors of C. elegans SKN-1 | C. elegans VP596 Pgst-4::GFP/RFP ratio, acrylamide-induced, 24 h | inhibition, % at 21.8 µM | hit rate 0.49% among 360,000 | AID 624304;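 active = interference check ratio from 0.5 to 1.5 plus GFP to RFP signal ratio inhibition reaching or exceeding a fixed threshold, cut at about 30% in these data, passing the limit was not always enough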
eIF4H inh: inhibitors of RNA binding by human eIF4H | hit rate 0.94% among 290,000 | eIF4H fluorescence polarization binding assay | Q15056 | AID 2012 | inhibition, % at 35 µM;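 also: calls also rest on retests at 20 µM and on dose response follow-up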
MT1-MMP act inh: inhibitors of human MT1-MMP activation; hit rate 0.061% among 360,000; P50281; HT1080 RFP-PRO-GFP cells, GFP/RFP ratio fluorescence, overnight; percent of plate control window, DMSO zero; GFP/RFP ratio change, % at 20 µM;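 active = GFP/RFP ratio change of at least 30% with cell ATP level not reduced by more than half and red fluorescence within 50% of control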
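Assay system: HT1080 RFP-PRO-GFP cells | Dosing: 20 µM single dose, 1% DMSO | Incubation: Cells overnight before dosing, compound overnight, 37 °C, 5% CO2 | Evaluation: GFP/RFP fluorescence ratio | Control set: DMSO-only wells and HT1080 RFP-L50D-GFP cell wells as references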
Numbers stand for hits; - = inactive; ? = inconclusive; . = no result shown; + = active, no number. Unless noted, no rule for the calls is given here.

SMILES	PABP1 MLLE inh	PABP FP inh	SKN-1 inh	eIF4H inh	MT1-MMP act inh
CCCSCC(=O)Nc1ncc2c(n1)-c1ccccc1CC2	-	+	-	57.6	-
Nc1cccc2c1C(=O)N(CCOc1ccccc1F)C2=O	-	-	-	-	-
FC(F)(F)c1cc(-c2cccs2)nc(-n2cc(Br)cn2)n1	-	-	45	-	-
Cc1cc(C(=O)CSc2nc3ccccc3[nH]2)c(C)n1Cc1ccco1	-	+	-	87	-
Cc1nc(N)sc1-c1csc(N(C)c2ccc(O)cc2)n1	-	70	-	92	-
O=c1[nH]c(=S)c2[nH]c(=S)n(-c3ccccc3)c2[nH]1	-	.	-	.	-
CCOc1cc(N2CCOCC2)c(OCC)cc1NS(=O)(=O)c1cc(NC(C)=O)ccc1OC	-	-	-	59	-
COc1ccc(/C=C2\SC(=S)N(CC(=O)NC3CCS(=O)(=O)C3)C2=O)cc1 (stereo not given)	-	-	-	-	-
c1ccc(OCCSc2nc3ccccc3o2)cc1	-	-	39	-	-
O=C(NC(=O)c1c(F)cccc1F)Nc1cccc(Oc2ncc(Cl)cn2)c1	-	.	-	.	-
Cc1cc(NC(=O)CSc2nc3cc(Cl)ccc3s2)no1	-	-	-	-	-
O=S(=O)(c1ccc(SCc2ccc(Br)cc2)nc1)N1CCCCC1	-	.	-	.	-
Cc1onc(-c2c(F)cccc2Cl)c1C(=O)NC1CCCCCC1	-	-	-	-	-
COCCNC(=O)C1Nc2ccc(C(F)(F)F)cc2C2C=CCC12 (stereo not given)	-	.	-	.	-
O=C(CCN1C(=O)/C(=C/c2ccco2)SC1=S)Nc1ccc(C(=O)O)c(O)c1	-	83.8	-	86.2	-
COc1ccc(O)c(/C=N/NC(=S)Nc2cccnc2)c1	41	-	-	-	-
Cc1ccc(CCNC(=O)Cn2ncc3c([nH]c4ccccc43)c2=O)cc1	-	-	-	-	-
O=C(NC1(C(F)(F)F)NC(=O)N(Cc2ccco2)C1=O)c1cccs1 (stereo not given)	-	50	-	92	-
Cn1/c(=N/N=C/c2ccc(N3CCOCC3)cc2)sc2ccccc21	-	-	-	-	-
Cc1ccc(S(=O)(=O)c2c(N)n(/N=C/c3ccco3)c3nc4ccccc4nc23)cc1	-	94	-	69	-
CN(C1CCCCC1)S(=O)(=O)c1ccc(NC(=S)NC(=O)c2cccs2)cc1	43	-	-	-	-
c1cc2c(cc1-c1csc(NNC3=NCCCCC3)n1)OCCO2	.	-	.	-	.
Cc1ccc(N(CC2CO2)S(=O)(=O)c2ccc([N+](=O)[O-])cc2)cc1 (stereo not given)	-	-	-	-	-
Cc1nc2ncccn2c1-c1csc(Nc2ccccc2)n1	-	-	-	-	-
CCCc1cc(=O)[nH]c(SCC(=O)NC(=O)OCC)n1	-	-	-	-	-
SMILES	PABP1 MLLE inh	PABP FP inh	SKN-1 inh	eIF4H inh	MT1-MMP act inh
O=c1nc2n(c3sc4c(c13)CCCC4)C(CBr)CS2 (stereo not given)	40	-	-	-	-
Nc1c(S(=O)(=O)O)cc(NC(=O)c2ccccc2)c2c1C(=O)c1ccccc1C2=O	-	112	-	?	57
O=C(CSc1cn[nH]n1)Nc1ccc(O)c(C(=O)O)c1	38	-	-	-	-
c1coc(-c2nc3ccccc3nc2-c2ccco2)c1	-	85	-	102	-
COC(=O)c1ccc(OC(=O)c2ccc(OC)cc2)c(OC)c1	-	6.3	-	53	-
CC1OC(c2ccccc2)OC2COC(c3ccccc3)OC12 (stereo not given)	-	.	36	.	-
CCOc1cc(/C=C2\C(=O)N(CCC#N)N=C2C)ccc1OCC(N)=O	-	-	-	-	-
Cc1ccc(C)c(S(=O)(=O)Nc2ccc3oc(C)c(C(=O)O)c3c2)c1	-	75	-	87	-
C/C(CC(=O)Nc1ccc(N(C)C)cc1)=N\NC(=O)c1ccccc1O	-	-	-	-	-
COCC(C)n1c(C)cc(C(=O)CSc2nnc(-c3ccco3)o2)c1C (stereo not given)	-	.	-	.	-
CN(C(=O)COC(=O)c1cn(-c2ccccc2)nc1-c1ccccc1)C1CCS(=O)(=O)C1 (stereo not given)	-	?	-	+	-
COc1ccc(C(=O)N/C(=C\c2ccco2)C(=O)NCCN2CCOCC2)cc1	-	-	-	-	-
